hERG protect – hERG rescue from dofetilide block, primary screen, cell-based, CHO-hERG, FluxOR thallium flux, dofetilide IC70. dofetilide IC70 present. Voltage-gated inwardly rectifying potassium channel KCNH2 (Homo sapiens), Q12809. AID 1511, 2009. activation (rescue from dofetilide block), less the hit threshold, % at 10 µM. actives 0.51% (n = 310,000);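 active means activation above the mean of controls blocked by dofetilide plus 5 SD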;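 further: thallium influx through hERG after potassium depolarization seen as dye fluorescence rise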
KCNQ1 inh – inhibitors of human KCNQ1 channel, primary screen, cell-based, thallium flux, high-throughput. actives 1.3% (n = 310,000). Potassium voltage-gated channel subfamily KQT member 1 (Homo sapiens), P51787. B-score at 10 µM. AID 2642, 2010. CHO-K1 KCNQ1, FluxOR thallium flux fluorescence; stronger effect = higher value;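 active means compounds whose thallium flux B-score, printed positive for inhibition, exceeds three library SD while starting fluorescence stays within three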;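 further: channel opened by potassium depolarization with thallium stimulus after 20 min compound exposure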
Target sequence (P51787 whole entry, looked up): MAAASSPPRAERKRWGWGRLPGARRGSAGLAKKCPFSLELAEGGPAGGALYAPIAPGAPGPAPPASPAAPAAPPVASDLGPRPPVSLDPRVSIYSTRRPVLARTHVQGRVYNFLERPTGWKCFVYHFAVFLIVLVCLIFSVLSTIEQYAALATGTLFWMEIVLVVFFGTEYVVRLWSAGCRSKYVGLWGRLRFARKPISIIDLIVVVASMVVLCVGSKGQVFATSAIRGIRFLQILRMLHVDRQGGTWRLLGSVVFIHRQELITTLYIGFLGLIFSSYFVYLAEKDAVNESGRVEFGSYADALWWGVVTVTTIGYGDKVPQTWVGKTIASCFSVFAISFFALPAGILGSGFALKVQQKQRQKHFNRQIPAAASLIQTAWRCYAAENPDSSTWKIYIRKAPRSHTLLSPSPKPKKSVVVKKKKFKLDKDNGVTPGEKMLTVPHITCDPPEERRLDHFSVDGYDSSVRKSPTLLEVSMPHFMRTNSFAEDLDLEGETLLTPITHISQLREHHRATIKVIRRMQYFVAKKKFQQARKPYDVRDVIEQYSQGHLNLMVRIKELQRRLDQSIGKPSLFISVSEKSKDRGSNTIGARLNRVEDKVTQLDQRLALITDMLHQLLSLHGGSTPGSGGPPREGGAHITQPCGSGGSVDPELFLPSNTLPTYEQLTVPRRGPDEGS
Kir21 inh – inhibitors of mouse Kir2.1 inward-rectifier potassium channel | HEK293-Kir2.1, FluxOR thallium flux fluorescence; stronger effect = lower value | B-score at 10 µM | actives 0.85% (n = 310,000);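 active means fluorescence ratio B-score at or below minus 3 SD of library scores, with starting-brightness B-score within 2 SD, cut at about -4.2 in these data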;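 further: channel flux triggered by added potassium and thallium sulfate stimulus; B-score of peak minus minimum fluorescence over baseline after thallium stimulus; more negative B-score means stronger Kir2.1 block with less thallium influx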
KCNK9 block – KCNK9 potassium channel inhibitors, primary screen, HEK293 cells, thallium flux; Potassium channel subfamily K member 9 (Homo sapiens), Q9NPC2; AID 488922, 2010; actives 1.2% (n = 310,000); B-score at 10 µM; FluxOR thallium flux fluorescence; stronger effect = lower value;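 active means ratio B-score over 3 SD below the library mean, with starting fluorescence within 5 SD of its mean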;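 further: negative B-score means less thallium flux so channel inhibition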
KCNK3 block – human KCNK3 channel inhibitors, primary screen, CHO cells, FluxOR thallium flux, B-score; Potassium channel subfamily K member 3 (Homo sapiens), O14649; FluxOR fluorescence; stronger effect = lower value; B-score at 10 µM; actives 0.84% (n = 340,000); AID 602410, 2012;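 active means B-score under library mean minus 4 SD, starting fluorescence ratio at most library mean plus 5 SD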;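 further: more negative B-score means stronger inhibition of thallium flux through KCNK3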
KCNQ1 act – potentiators or activators of KCNQ1 channel, primary screen, cell-based, thallium flux, high-throughput; Potassium voltage-gated channel subfamily KQT member 1 (Homo sapiens), P51787; CHO-K1 KCNQ1, thallium flux FluxOR fluorescence; stronger effect = higher value; B-score at 10 µM; actives 0.35% (n = 310,000); AID 2648, 2010;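 active means fluorescence ratio B-score, a plate-corrected score, at least three library SD, with initial intensity B-score within 5 SD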
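Assay system: stable KCNQ1 CHO-K1 line; medium: assay buffer, equal DMSO in all wells; timing: 90 min dye loading and 20 min compound exposure, both at room temperature; technique: kinetic FluxOR thallium fluorescence, 10-s 1-Hz baseline, 110-s post-stimulus read; read-out basis: B score of baseline-normalized fluorescence ratio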
Starred values were filed as active, the others as inactive; i = inactive; nt = no result given. Shown are actives, neighbours in structure and some others; about 3.7% of the full set was active somewhere.

SMILES	hERG protect	KCNQ1 inh	Kir21 inh	KCNK9 block	KCNK3 block	KCNQ1 act
COc1ccccc1CN(C)C(=O)c1sccc1-c1ccccc1	-10.2	i	-5.42*	i	i	i
O=C(NCc1csc(-c2cccs2)n1)C1CCCCC1	-0.8	i	-0.39	i	i	i
COc1ccc(C(C)NCCC(c2ccc(OC(C)C)cc2)c2ccccc2OC)cc1 (stereo unspecified)	-22.8	6*	-6.59*	i	i	i
CC1CCN(c2nc(CN3CCCCC3)nc3scc(-c4ccccc4)c23)CC1	-20.7	i	-7.62*	i	i	i
Cc1cc(-n2c(C)cc(C(=O)CSc3ncnc4ccccc34)c2C)no1	-19.1	6*	0.84	i	i	i
O=Nc1c(O)n(Cc2cccc(C(F)(F)F)c2)c2ccccc12	-11.8	i	-1.37	i	i	i
O=C(Nc1cccc(N=Cc2cc(Cl)cc(Br)c2O)c1)c1ccco1	4.1	i	0.05	i	i	17*
CC[n+]1c(/C=C2\C=C(C)CC(C)(C)C2)sc2ccccc21	-27.6	7*	-1.86	i	i	i
Cc1cccc(CNc2ccc(S(=O)(=O)N3CCCCC3)cc2)c1	nt	nt	nt	nt	-9.88*	nt
CCn1c(C)c(C(C)=O)c(N2CCN(c3ccccc3)CC2)nc1=S	-8.3	i	-0.88	i	i	i
CCOC(=O)Cc1csc(NC(=S)NC(=O)c2ccc(Cl)cc2)n1	7.3*	i	1.48	i	i	17*
COc1ccc(OCC(=O)Nc2cc(OC)ccc2N2CCCCC2)cc1	-4.0	i	1.27	-7.89*	i	i
O=[N+]([O-])c1cccc(/C=N/Nc2cc(Cl)nc(-c3ccccc3)n2)c1	-9.2	12*	0.28	i	-10.4*	i
Cc1ccc(C(=O)NCCN2C3=NC[C@@H](Cc4ccccc4)N3C[C@H]2Cc2ccc(O)cc2)cc1Br	-24.0	i	-6.76*	i	i	i
CCC(C)[C@H](NC(=O)NCc1ccc(S(N)(=O)=O)cc1)C(=O)O (stereo partly specified)	-9.0	i	-2.23	i	i	i
CC1N(C)c2cc(NC(=O)c3cccs3)c(P(=O)(Nc3ccc([N+](=O)[O-])cc3)N3CCOCC3)cc2C1(C)C (stereo unspecified)	-10.7	i	-0.11	-7.15*	i	i
COC(=O)CNc1nc(Cl)nc(NC2CCCCC2)n1	-1.5	i	-0.1	i	i	i
CCn1c(=O)c(C(=O)NNS(=O)(=O)c2ccc(Cl)cc2)c(O)c2ccccc21	-14.2	6*	-1.53	i	i	i
CC(NC(=O)c1ccc(Br)cc1)c1ccc2c(c1)CCCC2 (stereo unspecified)	7.8*	i	-0.01	i	i	i
CO/N=C/c1ccc(N2CCN(C(=O)c3ccc(Cl)cc3Cl)CC2)c([N+](=O)[O-])c1	-19.6	7*	1.5	i	i	i
CC(C)c1nc2sc3c(=O)[nH]c(=S)[nH]c3c2c2c1CCC2	-3.5	i	2.28	i	nt	21*
CCCCCn1cnnc1SCC(=O)c1c(N)n(C2CC2)c(=O)[nH]c1=O	nt	nt	nt	nt	i	nt
COc1ccc(C(=O)n2nc(C)cc2Nc2ccccc2)cc1	-4.4	i	0.48	-7.38*	i	i
COc1ccc(S(=O)(=O)N2CCN=C2SCc2cccnc2)cc1	-6.7	i	-0.9	i	i	i
COc1cc([N+](=O)[O-])ccc1NC(=S)Nc1cc(C(=O)OC(C)C)cc(C(=O)OC(C)C)c1	-11.5	6*	0.19	i	i	i
SMILES	hERG protect	KCNQ1 inh	Kir21 inh	KCNK9 block	KCNK3 block	KCNQ1 act
CCN(CC)C(=O)Cn1cc(SCC(=O)NC)c2ccccc21	-4.5	i	0.23	i	i	i
COc1cc(S(=O)(=O)Nc2ccc(Br)cc2)ccc1N	-12.5	i	-1.08	i	i	i
CN(C)Cc1c(C(=O)N/N=C/C2CC=CCC2)nnn1-c1nonc1N (stereo unspecified)	-5.6	i	0.16	i	i	i
CCOc1ccc(N(CC(=O)N2CCN(c3ccccc3OC)CC2)S(=O)(=O)c2ccc(C)cc2)cc1	-11.5	9*	1.2	i	i	i
O=C(NNC(=O)C1CC(c2cccs2)=NO1)Nc1ccccc1 (stereo unspecified)	1.1	i	-0.2	i	i	i
COc1cc2c(cc1CNC[C@H]1O[C@@H](n3cnc4c(N)ncnc43)[C@H](O)[C@@H]1O)OCO2	nt	nt	nt	nt	i	nt
CCc1nnc(NC(=O)CCc2ccccc2OC)s1	-5.7	i	-0.2	i	i	i
COc1cc(C(=O)N/C(=C/c2ccc(F)cc2)C(=O)NC(C(=O)O)c2ccccc2)cc(OC)c1OC (stereo unspecified)	-3.6	i	1.36	i	i	i
CC[C@H](C)[C@H](NC(N)=O)C(=O)NCCc1ccc(OC)c(OC)c1	-2.7	i	2	i	i	i
CCOC(=O)C1CCCN(C(=O)Cn2c(=O)c3cccn3c3cccnc32)C1 (stereo unspecified)	-1.7	i	1.46	i	i	i
Clc1ccc(/C(Cc2nc3ccccc3[nH]2)=N\Nc2ccccc2)cc1	-15.0	9*	-0.1	-7.2*	i	i
CCC(C)c1ccccc1N1CC(C(=O)Nc2cccc(S(=O)(=O)N3CCOCC3)c2)CC1=O (stereo unspecified)	-5.6	i	-0.61	i	i	i
O=C(COc1ccccc1)N1CCN(S(=O)(=O)c2cccs2)CC1	-2.0	i	1.24	i	i	9*
Cc1ccc(C(=O)C(C)OC(=O)Cc2n[nH]c(=O)c3ccccc23)cc1 (stereo unspecified)	-7.9	i	-1.42	i	i	i
CCOC(=O)c1cc(C#N)c(Oc2cccc(C(F)(F)F)c2)nc1-c1ccccc1	-13.1	6*	1	i	i	i
CCCCN(C(=O)CCCc1nc2ccccc2s1)c1c(N)n(CC(C)C)c(=O)[nH]c1=O	nt	nt	nt	nt	i	nt
Cc1ccc(S(=O)(=O)c2c(C)cc(C)nc2Oc2cccc(C(F)(F)F)c2)cc1	-6.4	i	0	-7.32*	i	i
CC(C)(O)CN(CCCNC(=S)Nc1ccccc1)C(=S)Nc1ccccc1	nt	nt	nt	nt	i	nt
Cc1ccc(N(Cc2cc3ccccc3[nH]c2=O)C(=O)c2cccs2)cc1C	-13.4	i	1.77	i	i	i
COc1ccc(S(=O)(=O)N(C)c2ccccc2)c2cccnc12	-12.9	i	-5.1*	i	i	i
CCOC(=O)CC1COCCN1Cc1cn(C)nc1-c1ccccc1F (stereo unspecified)	-16.1	i	-0.18	i	i	i
O=C(Nc1n[nH]c(C(F)(F)F)n1)C1CC1	4.7*	i	-0.67	i	i	i
